Data taken from ChEMBL document CHEMBL3526060, “Impact of hydrolysis-mediated clearance on the pharmacokinetics of novel anaplastic lymphoma kinase inhibitors” (Drug Metab Dispos, 2013).

Legend:
[1] = Tmax in CD-1 mouse at 50 mg/kg, po administered through gavage by LC-MS/MS analysis; format: ADME, organism-based; set-up: dose 50 mg/kg, route oral; conditions: in vivo
Procedure, shortened: (§1)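 Male CD-1 mice, fasted overnight, food returned 2 h post-dose; single oral gavage at 20, 50 or 100 mg/kg. Terminal cardiac-puncture blood at 0.25, 0.5, 1, 2, 4, 6, 8, 24 h, 3 mice per time point; heparinized plasma extracted into acetonitrile/formic acid with IS, LC-MS/MS. Noncompartmental analysis: linear trapezoidal AUC extrapolated to infinity, CL/F, F relative to 2 mg/kg IV.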

Plasma [2] = test: Drug metabolism in CD-1 mouse plasma assessed as hydrolysis metabolite formation rate by LC-MS/MS analysis; format: ADME, cell-free
Procedure, shortened: (§2)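 Mouse plasma depletion kinetics at 37 °C, substrate range 0.0023–5 µM, up to 3 h; samples quenched into acetonitrile/tolbutamide, LC-MS/MS. CLint per concentration from t1/2; apparent Vmax and Km fitted by nonlinear regression to Michaelis-Menten, formation rate simulated from fit; mean of two replicates.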

[3] = Plasma clearance in CD-1 mouse at 2 mg/kg, iv administered as single bolus dose by LC-MS/MS analysis; format: ADME, organism-based; set-up: dose 2 mg/kg, route intravenous
Procedure, shortened: (§3)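 Single 2 mg/kg IV bolus via lateral tail vein to male CD-1 mice. Mice euthanized at 0.083–24 h, 3 per time point (27 animals); cardiac-puncture blood into heparin on ice, plasma spun at 4 °C and immediately extracted with acetonitrile/0.1% formic acid plus IS, LC-MS/MS. Noncompartmental CL = Dose/AUC0–inf, t1/2 = 0.693/k, Vss from AUMC/AUC, MRT = Vss/CL.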

[4] = Half life in CD-1 mouse at 2 mg/kg, iv administered as single bolus dose by LC-MS/MS analysis; format: ADME, organism-based; set-up: dose 2 mg/kg, route intravenous; conditions: in vivo; procedure, shortened: as §3
[5] = AUC (0 to infinity) in CD-1 mouse at 50 mg/kg, po administered through gavage by LC-MS/MS analysis; format: ADME, organism-based; set-up: time infinity, dose 50 mg/kg, route oral; conditions: plasma; procedure, shortened: as §1
[6] = Apparent oral clearance in CD-1 mouse at 20 mg/kg, po administered through gavage by LC-MS/MS analysis; format: ADME, organism-based; set-up: dose 20 mg/kg, route oral; conditions: in vivo; procedure, shortened: as §1
[7] = Volume of distribution at steady state in CD-1 mouse at 2 mg/kg, iv administered as single bolus dose by LC-MS/MS analysis; format: ADME, organism-based; set-up: dose 2 mg/kg, route intravenous; conditions: in vivo, read-out: Vdss; procedure, shortened: as §3
[8] = Intrinsic clearance in CD-1 mouse liver microsomes at 0.1 uM by LC-MS/MS analysis in presence of NADPH; format: ADME; conditions: read-out: CLH
Procedure, shortened: (§4)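 Liver microsomes (0.25 mg/mL protein, 0.1 M phosphate pH 7.4) from mouse, rat, dog or human; substrate 0.1 or 1 µM with 1 mM NADPH (mouse also without). Samples at 0, 10, 20, 30, 40 min into acetonitrile with tolbutamide, centrifuged, LC-MS/MS; CLint = (0.693/t1/2)/microsomal protein concentration.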

[9] = Tmax in CD-1 mouse at 20 mg/kg, po administered through gavage by LC-MS/MS analysis; format: ADME, organism-based; set-up: dose 20 mg/kg, route oral; conditions: in vivo; procedure, shortened: as §1
[10] = Oral bioavailability in CD-1 mouse at 100 mg/kg administered through gavage by LC-MS/MS analysis relative to 2 mg/kg, iv dose; format: ADME, organism-based; conditions: in vivo; procedure, shortened: as §1
[11] = AUC (0 to infinity) in CD-1 mouse at 20 mg/kg, po administered through gavage by LC-MS/MS analysis; format: ADME, organism-based; set-up: time infinity, dose 20 mg/kg, route oral; conditions: plasma; procedure, shortened: as §1
[12] = Intrinsic clearance in human liver microsomes at 0.1 uM by LC-MS/MS analysis in presence of NADPH; format: ADME; conditions: read-out: CLH; procedure, shortened: as §4
[13] = Cmax in CD-1 mouse at 100 mg/kg, po administered through gavage by LC-MS/MS analysis; format: ADME, organism-based; set-up: dose 100 mg/kg, route oral; conditions: in vivo; procedure, shortened: as §1
[14] = Intrinsic clearance in Sprague-Dawley rat liver microsomes at 1 uM by LC-MS/MS analysis in presence of NADPH; format: ADME; conditions: read-out: CLH; procedure, shortened: as §4
[15] = Cmax in CD-1 mouse at 50 mg/kg, po administered through gavage by LC-MS/MS analysis; format: ADME, organism-based; set-up: dose 50 mg/kg, route oral; conditions: in vivo; procedure, shortened: as §1
[16] = Half life in CD-1 mouse at 50 mg/kg, po administered through gavage by LC-MS/MS analysis; format: ADME, organism-based; set-up: dose 50 mg/kg, route oral; conditions: in vivo; procedure, shortened: as §1
[17] = AUC (0 to infinity) in CD-1 mouse at 100 mg/kg, po administered through gavage by LC-MS/MS analysis; format: ADME, organism-based; set-up: time infinity, dose 100 mg/kg, route oral; conditions: plasma; procedure, shortened: as §1
[18] = Cmax in CD-1 mouse at 20 mg/kg, po administered through gavage by LC-MS/MS analysis; format: ADME, organism-based; set-up: dose 20 mg/kg, route oral; conditions: in vivo; procedure, shortened: as §1
[19] = In vitro half life in CD-1 mouse plasma at 0.83 uM by LC-MS/MS analysis; format: ADME, cell-free
Procedure, shortened: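 Screening stability: compound at 0.83 µM in mouse plasma at 37 °C, up to 3 h; timed aliquots quenched into acetonitrile with tolbutamide IS, centrifuged, LC-MS/MS; half-life from depletion, CLint = (0.693/t1/2)/plasma concentration.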

[20] = Fraction unbound in CD-1 mouse plasma after 7 hrs by equilibrium dialysis method; format: ADME, cell-free
Procedure, shortened: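 Mouse plasma pre-treated 20 min with 100 µM DFP to block hydrolysis, spiked at 0.1, 0.5 or 2 µM, equilibrium dialysis against PBS for 7 h at 37 °C, 5% CO2, triplicate; matrix-matched samples extracted with acetonitrile/IS, LC-MS/MS; fu = buffer/plasma concentration.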

[21] = Intrinsic clearance in CD-1 mouse liver microsomes at 1 uM by LC-MS/MS analysis in presence of NADPH; format: ADME; conditions: read-out: CLH; procedure, shortened: as §4
[22] = AUC (0 to infinity) in CD-1 mouse at 2 mg/kg, iv administered as single bolus dose by LC-MS/MS analysis; format: ADME, organism-based; set-up: time infinity, dose 2 mg/kg, route intravenous; conditions: plasma; procedure, shortened: as §3
Plasma [23] = test: Drug metabolism in CD-1 mouse plasma assessed as maximum intrinsic clearance for hydrolysis metabolite formation by LC-MS/MS analysis; format: ADME, cell-free; procedure, shortened: as §2
[24] = Half life in CD-1 mouse at 100 mg/kg, po administered through gavage by LC-MS/MS analysis; format: ADME, organism-based; set-up: dose 100 mg/kg, route oral; conditions: in vivo; procedure, shortened: as §1
[25] = Tmax in CD-1 mouse at 100 mg/kg, po administered through gavage by LC-MS/MS analysis; format: ADME, organism-based; set-up: dose 100 mg/kg, route oral; conditions: in vivo; procedure, shortened: as §1
[26] = Apparent oral clearance in CD-1 mouse at 100 mg/kg, po administered through gavage by LC-MS/MS analysis; format: ADME, organism-based; set-up: dose 100 mg/kg, route oral; conditions: in vivo; procedure, shortened: as §1
[27] = Intrinsic clearance in CD-1 mouse liver microsomes at 1 uM by LC-MS/MS analysis in absence of NADPH; format: ADME; conditions: read-out: CLH; procedure, shortened: as §4
Mus musculus = test: Oral bioavailability in CD-1 mouse at 50 mg/kg administered through gavage by LC-MS/MS analysis relative to 2 mg/kg, iv dose; format: ADME, organism-based; conditions: in vivo; procedure, shortened: as §1
[28] = Intrinsic clearance in human liver microsomes at 1 uM by LC-MS/MS analysis in presence of NADPH; format: ADME; conditions: read-out: CLH; procedure, shortened: as §4
[29] = Half life in CD-1 mouse at 20 mg/kg, po administered through gavage by LC-MS/MS analysis; format: ADME, organism-based; set-up: dose 20 mg/kg, route oral; conditions: in vivo; procedure, shortened: as §1
[30] = Mean residence time in CD-1 mouse at 2 mg/kg, iv administered as single bolus dose by LC-MS/MS analysis; format: ADME, organism-based; set-up: dose 2 mg/kg, route intravenous; conditions: in vivo; procedure, shortened: as §3
Plasma [31] = test: Metabolic stability in CD-1 mouse plasma assessed as hydrolysis product M1 [(1s,4s)-4-(2-amino-6-((4-(2-hydroxypropan-2-yl)piperidin-1-yl)methyl)-1H-benzo[d]imidazol-1-yl)-N-isopropylcyclohexanecarboxamide] formation at 5 uM after 20 mins by LC-MS/MS analysis; format: ADME, cell-free
[32] = Intrinsic clearance in CD-1 mouse liver microsomes at 0.1 uM by LC-MS/MS analysis in absence of NADPH; format: ADME; conditions: read-out: CLH; procedure, shortened: as §4
[33] = Intrinsic clearance in Beagle dog liver microsomes at 1 uM by LC-MS/MS analysis in presence of NADPH; format: ADME, Canis lupus familiaris; conditions: read-out: CLH; procedure, shortened: as §4
[34] = Fraction unbound in CD-1 mouse liver microsomes after 7 hrs by equilibrium dialysis method; format: ADME
Procedure, shortened: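 Equilibrium dialysis of 0.25 mg/mL mouse liver microsomes in phosphate buffer against PBS, 7 h at 37 °C, 5% CO2, test compound 0.1, 0.5 or 2 µM, triplicate; LC-MS/MS; fraction unbound = buffer/microsome concentration.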

[35] = Drug metabolism in CD-1 mouse NADPH-fortified liver microsomes assessed as hydrolysis metabolite formation rate by LC-MS/MS analysis; format: ADME
Procedure, shortened: (§5)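 Mouse liver microsomes 0.25 mg/mL in 0.1 M phosphate pH 7.4, with or without 1 mM NADPH, substrate 0.0023–5 µM; sampling to 40 min into acetonitrile/IS, LC-MS/MS depletion. Hydrolysis Vmax/Km solved from no-NADPH incubations, then NADPH-dependent constants; metabolite formation rate simulated from fitted constants; duplicates.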

[36] = Apparent oral clearance in CD-1 mouse at 50 mg/kg, po administered through gavage by LC-MS/MS analysis; format: ADME, organism-based; set-up: dose 50 mg/kg, route oral; conditions: in vivo; procedure, shortened: as §1
[37] = Drug metabolism in CD-1 mouse liver microsomes assessed as hydrolysis metabolite formation rate by LC-MS/MS analysis; format: ADME; procedure, shortened: as §5
[38] = Oral bioavailability in CD-1 mouse at 20 mg/kg administered through gavage by LC-MS/MS analysis relative to 2 mg/kg, iv dose; format: ADME, organism-based; conditions: in vivo; procedure, shortened: as §1
[39] = Intrinsic clearance in Sprague-Dawley rat liver microsomes at 0.1 uM by LC-MS/MS analysis in presence of NADPH; format: ADME; conditions: read-out: CLH; procedure, shortened: as §4

CC(C)NC(=O)[C@H]1CC[C@@H](n2/c(=N/C(=O)c3ccc(F)cc3)[nH]c3ccc(CN4CCC(C(C)(C)O)CC4)cc32)CC1
Tmax [1]: 1 h
Vmax(app) (Plasma [2]): 19.7 pmol/min/mL
Km (Plasma [2]; read-out: Km(app)): 276 nM
clearance [3]: 92 mL/min/kg
half-life [4]: 63 min
AUC(0-inf) [5]: 23.7 µM·h
CL/F [6]: 437 mL/min/kg
Vd [7]: 2.62 L/kg
microsomal CLint at 0.1 µM [8]: 891 µL/min/mg
Tmax [9]: 15 min
bioavailability [10]: 120%
AUC(0-inf) [11]: 1.31 µM·h
microsomal CLint at 0.1 µM [12]: 93 µL/min/mg
Cmax [13]: 15.2 µM
microsomal CLint at 1 µM [14]: 13 µL/min/mg
Cmax [15]: 10.7 µM
half-life [16]: 138 min
AUC(0-inf) [17]: 37.4 µM·h
Cmax [18]: 782 nM
half-life at 0.83 µM [19]: 12 min
fraction unbound at 7 h [20]: 0.02
microsomal CLint at 1 µM [21]: 110 µL/min/mg
AUC(0-inf) [22]: 0.627 µM·h
CL (Plasma [23]): 71.4 uL/min.ml
half-life [24]: 130 min
Tmax [25]: 1 h
CL/F [26]: 77.2 mL/min/kg
microsomal CLint at 1 µM [27]: 50 µL/min/mg
F (Mus musculus): 151%
microsomal CLint at 1 µM [28]: 67 µL/min/mg
half-life [29]: 73.8 min
MRT [30]: 28.4 min
Drug metabolism (Plasma [31]): metabolite_detected
microsomal CLint at 0.1 µM [32]: 805 µL/min/mg
microsomal CLint at 1 µM [33]: 33 µL/min/mg
fraction unbound at 7 h [34]: 0.76
Vmax(app) [35]: 45.4 pmol/min/mg
Km ([35]; read-out: Km(app)): 263 nM
CL/F [36]: 60.8 mL/min/kg
Vmax(app) [37]: 82 pmol/min/mg
Km ([37]; read-out: Km(app)): 43.7 nM
bioavailability [38]: 21.1%
microsomal CLint at 0.1 µM [39]: 14 µL/min/mg
